Measured values reported in ChEMBL document CHEMBL1649446, “Comparative antipneumococcal activities of sulopenem and other drugs” (2009).
Converted amounts (≈) assume the structure as drawn.

Key:
Assay type in all cases: functional
Streptococcus pneumoniae [1] = experiment: Antimicrobial activity against Streptococcus pneumoniae 1 by time-kill analysis
Procedure, shortened: (§1)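 Time-kill in cation-adjusted Mueller-Hinton broth with 5% lysed horse blood; inocula 5 × 105 to 5 × 10^6 CFU/ml; drugs at MIC, 2× and 4× MIC; 35°C shaking water bath; viable counts at 0, 3, 6, 12 and 24 h. Bactericidal if ≥3 log10 CFU/ml (99.9%) reduction from original inoculum; 90% and 99% killing also scored.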

Streptococcus pneumoniae [2] = experiment: Antimicrobial activity against Streptococcus pneumoniae isolate 3481 by agar dilution method
Procedure, shortened: (§2)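 Agar dilution MIC on Mueller-Hinton agar with 5% sheep blood, inocula 10^4 CFU/spot; amoxicillin-clavulanate combined 1:2; S. pneumoniae ATCC 49619 quality control each run.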

Streptococcus pneumoniae [3] = experiment: Antimicrobial activity against Streptococcus pneumoniae 5 by time-kill analysis; procedure, shortened: as §1
Streptococcus pneumoniae [4] = experiment: Antimicrobial activity against Streptococcus pneumoniae isolate 3282 by agar dilution method
Streptococcus pneumoniae [5] = experiment: Antimicrobial activity against Streptococcus pneumoniae 4 by time-kill analysis
Procedure, shortened: (§3)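 Time-kill in cation-adjusted Mueller-Hinton broth with 5% lysed horse blood; inocula 5 × 105 to 5 × 10^6 CFU/ml; drugs at MIC, 2× and 4× MIC; 35°C shaking water bath; viable counts at 0, 3, 6, 12, 24 h. Bactericidal = ≥3 log10 CFU/ml (99.9%) drop from original inoculum; 90%/99%/99.9% killing scored per strain.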

Streptococcus pneumoniae [6] = experiment: Antimicrobial activity against Streptococcus pneumoniae isolate 1055 by agar dilution method
Streptococcus pneumoniae [7] = experiment: Antimicrobial activity against Streptococcus pneumoniae isolate 3346 by agar dilution method
Streptococcus pneumoniae [8] = experiment: Antimicrobial activity against Streptococcus pneumoniae isolate 3275 by agar dilution method; procedure, shortened: as §2
Streptococcus pneumoniae [9] = experiment: Antimicrobial activity against Streptococcus pneumoniae isolate 3374 by agar dilution method; procedure, shortened: as §2
Streptococcus pneumoniae [10] = experiment: Antimicrobial activity against Streptococcus pneumoniae isolate 3681 by agar dilution method; procedure, shortened: as §2
Streptococcus pneumoniae [11] = experiment: Antimicrobial activity against Streptococcus pneumoniae isolate 2617 by agar dilution method; procedure, shortened: as §2
Streptococcus pneumoniae [12] = experiment: Antimicrobial activity against Streptococcus pneumoniae isolate 1146 by agar dilution method; procedure, shortened: as §2
Streptococcus pneumoniae [13] = experiment: Antimicrobial activity against Streptococcus pneumoniae isolate 1424 by agar dilution method; procedure, shortened: as §2
Streptococcus pneumoniae [14] = experiment: Antimicrobial activity against penicillin-intermediate Streptococcus pneumoniae by agar dilution method
Streptococcus pneumoniae [15] = experiment: Antimicrobial activity against Streptococcus pneumoniae isolate 37 by agar dilution method; procedure, shortened: as §2
Streptococcus pneumoniae [16] = experiment: Antimicrobial activity against Streptococcus pneumoniae isolate 1394 by agar dilution method
Streptococcus pneumoniae [17] = experiment: Antimicrobial activity against penicillin-resistant Streptococcus pneumoniae by agar dilution method; procedure, shortened: as §2
Streptococcus pneumoniae [18] = experiment: Antimicrobial activity against Streptococcus pneumoniae 7 by time-kill analysis; procedure, shortened: as §3
Streptococcus pneumoniae [19] = experiment: Antimicrobial activity against Streptococcus pneumoniae isolate 1397 by agar dilution method; procedure, shortened: as §2
Streptococcus pneumoniae [20] = experiment: Antimicrobial activity against Streptococcus pneumoniae isolate 3587 by agar dilution method
Streptococcus pneumoniae [21] = experiment: Antimicrobial activity against Streptococcus pneumoniae 11 by time-kill analysis; procedure, shortened: as §3
Streptococcus pneumoniae [22] = experiment: Antimicrobial activity against Streptococcus pneumoniae 12 by time-kill analysis; procedure, shortened: as §3
Streptococcus pneumoniae [23] = experiment: Antimicrobial activity against Streptococcus pneumoniae isolate 1384 by agar dilution method; procedure, shortened: as §2
Streptococcus pneumoniae [24] = experiment: Antimicrobial activity against Streptococcus pneumoniae isolate 2688 by agar dilution method; procedure, shortened: as §2
Streptococcus pneumoniae [25] = experiment: Antimicrobial activity against Streptococcus pneumoniae isolate 24 by agar dilution method
Streptococcus pneumoniae [26] = experiment: Antimicrobial activity against Streptococcus pneumoniae isolate 2686 by agar dilution method; procedure, shortened: as §2
Streptococcus pneumoniae [27] = experiment: Antimicrobial activity against Streptococcus pneumoniae isolate 3263 by agar dilution method
Streptococcus pneumoniae [28] = experiment: Antimicrobial activity against Streptococcus pneumoniae isolate 2880 by agar dilution method; procedure, shortened: as §2
Streptococcus pneumoniae [29] = experiment: Antimicrobial activity against Streptococcus pneumoniae isolate 2874 by agar dilution method; procedure, shortened: as §2
Streptococcus pneumoniae [30] = experiment: Antimicrobial activity against Streptococcus pneumoniae 19A by agar dilution method; procedure, shortened: as §2
Streptococcus pneumoniae [31] = experiment: Antimicrobial activity against Streptococcus pneumoniae isolate 1564 by agar dilution method
Streptococcus pneumoniae [32] = experiment: Antimicrobial activity against Streptococcus pneumoniae isolate 3412 by agar dilution method; procedure, shortened: as §2
Streptococcus pneumoniae [33] = experiment: Antimicrobial activity against Streptococcus pneumoniae 6 by time-kill analysis; procedure, shortened: as §3
Streptococcus pneumoniae [34] = experiment: Antimicrobial activity against Streptococcus pneumoniae isolate 4755 by agar dilution method; procedure, shortened: as §2
Streptococcus pneumoniae [35] = experiment: Antimicrobial activity against Streptococcus pneumoniae 8 by time-kill analysis; procedure, shortened: as §3
Streptococcus pneumoniae [36] = experiment: Antimicrobial activity against Streptococcus pneumoniae isolate 3260 by agar dilution method
Streptococcus pneumoniae [37] = experiment: Antimicrobial activity against Streptococcus pneumoniae isolate 3455 by agar dilution method
Streptococcus pneumoniae [38] = experiment: Antimicrobial activity against Streptococcus pneumoniae 10 by time-kill analysis; procedure, shortened: as §3
Streptococcus pneumoniae [39] = experiment: Antimicrobial activity against Streptococcus pneumoniae 9 by time-kill analysis; procedure, shortened: as §1
Streptococcus pneumoniae [40] = experiment: Antimicrobial activity against Streptococcus pneumoniae isolate 4747 by agar dilution method; procedure, shortened: as §2
Streptococcus pneumoniae [41] = experiment: Antimicrobial activity against Streptococcus pneumoniae isolate 33 by agar dilution method; procedure, shortened: as §2
Streptococcus pneumoniae [42] = experiment: Antimicrobial activity against Streptococcus pneumoniae isolate 1147 by agar dilution method; procedure, shortened: as §2
Streptococcus pneumoniae [43] = experiment: Antimicrobial activity against Streptococcus pneumoniae 2 by time-kill analysis; procedure, shortened: as §3
Streptococcus pneumoniae [44] = experiment: Antimicrobial activity against Streptococcus pneumoniae isolate 3791 by agar dilution method; procedure, shortened: as §2
Streptococcus pneumoniae [45] = experiment: Antimicrobial activity against penicillin-susceptible Streptococcus pneumoniae by agar dilution method
Streptococcus pneumoniae [46] = experiment: Antimicrobial activity against Streptococcus pneumoniae 3 by time-kill analysis; procedure, shortened: as §3
Streptococcus pneumoniae [47] = experiment: Antimicrobial activity against Streptococcus pneumoniae isolate 3458 by agar dilution method

SMILES: C[C@@H](O)[C@H]1C(=O)N2C(C(=O)O)=C(SCCNC=N)C[C@H]12 [IMIPENEM ANHYDROUS]
- MIC (Streptococcus pneumoniae [1]): 0.004 µg/mL (≈ 0.0134 µM)
- MIC (Streptococcus pneumoniae [2]): 0.125 µg/mL (≈ 0.418 µM)
- MIC (Streptococcus pneumoniae [3]): 0.5 µg/mL (≈ 1.67 µM)
- MIC (Streptococcus pneumoniae [4]): 0.125 µg/mL (≈ 0.418 µM)
- MIC (Streptococcus pneumoniae [5]): 0.25 µg/mL (≈ 0.835 µM)
- MIC (Streptococcus pneumoniae [6]): 0.25 µg/mL (≈ 0.835 µM)
- MIC (Streptococcus pneumoniae [7]): 0.25 µg/mL (≈ 0.835 µM)
- MIC (Streptococcus pneumoniae [8]): 0.03 µg/mL (≈ 0.1 µM)
- MIC (Streptococcus pneumoniae [9]): 0.125 µg/mL (≈ 0.418 µM)
- MIC (Streptococcus pneumoniae [10]): 0.125 µg/mL (≈ 0.418 µM)
- MIC (Streptococcus pneumoniae [11]): 0.125 µg/mL (≈ 0.418 µM)
- MIC (Streptococcus pneumoniae [12]): 0.5 µg/mL (≈ 1.67 µM)
- MIC (Streptococcus pneumoniae [13]): 0.25 µg/mL (≈ 0.835 µM)
- MIC50 (Streptococcus pneumoniae [14]): 0.03 µg/mL (≈ 0.1 µM)
- MIC90 (Streptococcus pneumoniae [14]): 0.125 µg/mL (≈ 0.418 µM)
- MIC (Streptococcus pneumoniae [15]): 0.25 µg/mL (≈ 0.835 µM)
- MIC (Streptococcus pneumoniae [16]): 0.25 µg/mL (≈ 0.835 µM)
- MIC50 (Streptococcus pneumoniae [17]): 0.25 µg/mL (≈ 0.835 µM)
- MIC90 (Streptococcus pneumoniae [17]): 0.25 µg/mL (≈ 0.835 µM)
- MIC (Streptococcus pneumoniae [18]): 0.5 µg/mL (≈ 1.67 µM)
- MIC (Streptococcus pneumoniae [19]): 0.25 µg/mL (≈ 0.835 µM)
- MIC (Streptococcus pneumoniae [20]): 0.125 µg/mL (≈ 0.418 µM)
- MIC (Streptococcus pneumoniae [21]): 0.25 µg/mL (≈ 0.835 µM)
- MIC (Streptococcus pneumoniae [22]): 0.25 µg/mL (≈ 0.835 µM)
- MIC (Streptococcus pneumoniae [23]): 0.125 µg/mL (≈ 0.418 µM)
- MIC (Streptococcus pneumoniae [24]): 0.25 µg/mL (≈ 0.835 µM)
- MIC (Streptococcus pneumoniae [25]): 0.25 µg/mL (≈ 0.835 µM)
- MIC (Streptococcus pneumoniae [26]): 0.25 µg/mL (≈ 0.835 µM)
- MIC (Streptococcus pneumoniae [27]): 0.06 µg/mL (≈ 0.2 µM)
- MIC (Streptococcus pneumoniae [28]): 0.25 µg/mL (≈ 0.835 µM)
- MIC (Streptococcus pneumoniae [29]): 0.25 µg/mL (≈ 0.835 µM)
- MIC50 (Streptococcus pneumoniae [30]): 0.5 µg/mL (≈ 1.67 µM)
- MIC90 (Streptococcus pneumoniae [30]): 0.5 µg/mL (≈ 1.67 µM)
- MIC (Streptococcus pneumoniae [31]): 0.125 µg/mL (≈ 0.418 µM)
- MIC (Streptococcus pneumoniae [32]): 0.125 µg/mL (≈ 0.418 µM)
- MIC (Streptococcus pneumoniae [33]): 0.03 µg/mL (≈ 0.1 µM)
- MIC (Streptococcus pneumoniae [34]): 0.125 µg/mL (≈ 0.418 µM)
- MIC (Streptococcus pneumoniae [35]): 0.25 µg/mL (≈ 0.835 µM)
- MIC (Streptococcus pneumoniae [36]): 0.25 µg/mL (≈ 0.835 µM)
- MIC (Streptococcus pneumoniae [37]): 0.5 µg/mL (≈ 1.67 µM)
- MIC (Streptococcus pneumoniae [38]): 0.03 µg/mL (≈ 0.1 µM)
- MIC (Streptococcus pneumoniae [39]): 0.03 µg/mL (≈ 0.1 µM)
- MIC (Streptococcus pneumoniae [40]): 0.125 µg/mL (≈ 0.418 µM)
- MIC (Streptococcus pneumoniae [41]): 0.5 µg/mL (≈ 1.67 µM)
- MIC (Streptococcus pneumoniae [42]): 0.5 µg/mL (≈ 1.67 µM)
- MIC (Streptococcus pneumoniae [43]): 0.004 µg/mL (≈ 0.0134 µM)
- MIC (Streptococcus pneumoniae [44]): 0.125 µg/mL (≈ 0.418 µM)
- MIC50 (Streptococcus pneumoniae [45]): 0.008 µg/mL (≈ 0.0267 µM)
- MIC90 (Streptococcus pneumoniae [45]): 0.008 µg/mL (≈ 0.0267 µM)
- MIC (Streptococcus pneumoniae [46]): 0.06 µg/mL (≈ 0.2 µM)
- MIC (Streptococcus pneumoniae [47]): 0.5 µg/mL (≈ 1.67 µM)
